Laboratory results from ChEMBL document CHEMBL1148391, “Discovery of 4-substituted pyrrolidone butanamides as new agents with significant antiepileptic activity” (J Med Chem, 2004).

Columns and labels:
[1] = molecular target: Synaptic vesicle glycoprotein 2A (Rattus norvegicus) (UniProt Q02563); assay: In vitro inhibitory activity against [3H](2S)-2-[4-(3-azidophenyl)-2-oxopyrrolidin-1-yl]butanamide binding to levetiracetam binding site; set-up: concentration or dose not given beside the values; conditions: concentration not given here
How it was run: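 Rat cerebral cortex membranes (male Sprague-Dawley, 200–250 g), homogenised in Tris-HCl/sucrose at 4 °C, washed, preincubated 15 min at 37 °C. Binding: 4 °C for 120 min in 50 mmol/L Tris-HCl pH 7.4 with 2 mmol/L MgCl2, 1–2 × 10^-9 mol/L tritiated azidophenyl radioligand, rising test concentrations. Nonspecific binding with 10^-3 mol/L levetiracetam. Rapid filtration, scintillation counting. pIC50 is the mean of two independent determinations.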

Mus musculus [2] = assay: In vivo dose required to protect 50% audiogenic seizure prone mice against clonic convulsions; assay type: functional
How it was run: (§1)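 Genetically sound-sensitive DBA-derived mice, male or female, 14–28 g, N = 10 per group. Compound given ip 60 min before stimulus at log-spaced doses, generally 1.0 × 10^-5 to 1.0 × 10^-3 mol/kg, with a vehicle control group. After 30 s orientation, a 90 dB, 10–20 kHz tone was given for 30 s. Clonic convulsions were scored. ED50 with 95% confidence limits came from probit analysis.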

[3] = Half life at 10 mg/kg was determined in rat; assay type: ADME, organism-based; set-up: dose 10 mg/kg; conditions: in vivo
[4] = Maximum time to achieve peak plasma concentration was determined in rat at 10 mg/kg; assay type: ADME, organism-based; set-up: dose 10 mg/kg
[5] = Total clearance at 10 mg/kg was determined in rat; assay type: ADME, organism-based; set-up: dose 10 mg/kg; conditions: in vivo
[6] = Oral bioavailability at 10 mg/kg was determined in rat; assay type: ADME, organism-based; conditions: in vivo, read-out: Bioavailabiility
Mus musculus [7] = assay: In vivo dose required to protect 50% audiogenic seizure prone mice against clonic convulsions; value ranges from 59 to 281; assay type: functional; how it was run: as §1
Mus musculus [8] = assay: In vivo dose required to protect 50% audiogenic seizure prone mice against clonic convulsions; value ranges from 143 to 283; assay type: functional; how it was run: as §1
[9] = Half life at 1 mg/kg was determined in rat; assay type: ADME, organism-based; set-up: dose 1 mg/kg; conditions: in vivo
[10] = Oral bioavailability at 1 mg/kg was determined in rat; assay type: ADME, organism-based; conditions: in vivo, read-out: Bioavailabiility
[11] = Total clearance at 1 mg/kg was determined in rat; assay type: ADME, organism-based; set-up: dose 1 mg/kg; conditions: in vivo
[12] = Maximum time to achieve peak plasma concentration was determined in rat at 1 mg/kg; assay type: ADME, organism-based; set-up: dose 1 mg/kg
Mus musculus [13] = assay: In vivo dose required to protect 50% audiogenic seizure prone mice against clonic convulsions; value ranges from 102 to 715; assay type: functional; how it was run: as §1

Sequence of Synaptic vesicle glycoprotein 2A (Rattus norvegicus) (Q02563 whole entry): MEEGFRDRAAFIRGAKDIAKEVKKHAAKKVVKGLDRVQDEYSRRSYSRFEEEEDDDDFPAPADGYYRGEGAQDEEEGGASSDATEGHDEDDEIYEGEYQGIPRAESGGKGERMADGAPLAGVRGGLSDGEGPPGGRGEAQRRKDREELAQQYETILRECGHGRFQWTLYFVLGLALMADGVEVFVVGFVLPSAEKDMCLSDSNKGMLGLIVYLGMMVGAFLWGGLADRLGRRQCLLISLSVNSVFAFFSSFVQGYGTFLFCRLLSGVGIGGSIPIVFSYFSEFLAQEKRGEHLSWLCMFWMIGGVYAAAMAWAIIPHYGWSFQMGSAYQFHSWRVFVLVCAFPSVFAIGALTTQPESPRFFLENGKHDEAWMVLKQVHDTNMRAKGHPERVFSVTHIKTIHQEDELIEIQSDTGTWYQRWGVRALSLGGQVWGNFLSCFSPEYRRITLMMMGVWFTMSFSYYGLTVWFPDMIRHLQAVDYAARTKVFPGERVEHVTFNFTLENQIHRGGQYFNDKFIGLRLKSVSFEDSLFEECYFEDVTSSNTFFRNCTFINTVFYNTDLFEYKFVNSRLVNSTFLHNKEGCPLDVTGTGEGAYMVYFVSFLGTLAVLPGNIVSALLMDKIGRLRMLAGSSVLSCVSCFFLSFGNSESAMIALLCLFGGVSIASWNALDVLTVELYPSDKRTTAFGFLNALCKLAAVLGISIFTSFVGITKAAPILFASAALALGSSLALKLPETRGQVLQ

Row | SMILES | inhibition [1] | ED50 (Mus musculus [2]) | further results
1 | CCCN(C(C)=O)C(CC)C(N)=O (centres undefined) | < 20% | – | –
2 | CC[C@@H](C(=O)NO)N1CCCC1=O | – | 1000 µmol/kg | –
3 | CC[C@@H](C(=O)N(C)O)N1CCCC1=O | – | 1000 µmol/kg | –
4 | CC[C@@H](C(=O)NOC)N1CCCC1=O | < 20% | 1000 µmol/kg | –
5 | CC[C@@H](C(=O)NCc1ccccc1)N1CCCC1=O | < 30% | 560 µmol/kg | –
6 | CCC[C@@H]1CC(=O)N([C@@H](CC)C(N)=O)C1 [BRIVARACETAM] | – | 14 µmol/kg | half-life [3]: 1.7 h; Tmax [4]: 0.5 h; clearance [5]: 4.67 mL/min/kg; bioavailability [6]: 100%
7 | CC[C@H](C(N)=O)N1CCCC1=O [LEVITIRACETAM] | – | 1000 µmol/kg | –
8 | CC[C@@H](C(N)=O)N(C)C(C)=O | – | 1800 µmol/kg | –
9 | CC(C)C(C(N)=O)N1CCCC1=O (centres undefined) | – | 890 µmol/kg | –
10 | CC[C@@H](C(=O)N(C)OC)N1CCCC1=O | < 20% | 1000 µmol/kg | –
11 | CC[C@@H](C(N)=O)N1C[C@H](CO[N+](=O)[O-])CC1=O | – | 25 µmol/kg | –
12 | CC[C@@H](C(=O)O)N1CCCC1=O | < 20% | 3200 µmol/kg | –
13 | CCC[C@@H](C(N)=O)N1CCCC1=O | – | – | ED50 (Mus musculus [7]): 190 µmol/kg
14 | CC[C@@H](C(N)=O)N1C[C@H](CSC)CC1=O | – | 160 µmol/kg | –
15 | NC(=O)CN1CCCC1=O [PIRACETAM] | – | 10000 µmol/kg | –
16 | CC[C@@H](C(N)=O)N1C[C@H](CN2CCCC2)CC1=O | < 20% | 320 µmol/kg | –
17 | CC[C@@H](C(N)=O)N1C[C@H](CN=[N+]=[N-])CC1=O | – | 3.6 µmol/kg | –
18 | CCCCCCCCN(C(=O)Cc1ccc(Cl)cc1)C(CC)C(N)=O (centres undefined) | – | 1000 µmol/kg | –
19 | CC[C@@H](C(=N)N)N1CCCC1=O | – | 1000 µmol/kg | –
20 | CCCCCC1CCC(=O)N1C(CC)C(N)=O (centres undefined) | < 20% | – | –
21 | CC[C@@H](C(N)=O)N1CCC(CO)C1=O (some centres undefined) | < 20% | – | –

Row | SMILES | inhibition [1] | ED50 (Mus musculus [2]) | further results
22 | CCC(C(N)=O)N1CC(COC)CC1=O (centres undefined) | – | 400 µmol/kg | –
23 | CC[C@@H](C(N)=O)N1CCC(C)(CC)C1=O (some centres undefined) | < 20% | 1000 µmol/kg | –
24 | CC[C@@H](C(=O)Nc1ccccc1)N1CCCC1=O | < 20% | 560 µmol/kg | –
25 | CCCCCCN(CCCCCC)C(=O)[C@H](CC)N1CCCC1=O | < 20% | 560 µmol/kg | –
26 | CC[C@@H](C(N)=O)N1C[C@H](CNS(=O)(=O)c2ccccc2)CC1=O | < 20% | 1000 µmol/kg | –
27 | CC[C@@H](C(N)=O)N1CCCC1=O [LEVETIRACETAM] | – | – | ED50 (Mus musculus [8]): 180 µmol/kg
28 | CC[C@@H](C(N)=O)N1CC(CC2CC2)CC1=O (some centres undefined) | – | 33 µmol/kg | –
29 | CC[C@@H](C(=N)S)N1CCCC1=O | < 20% | 1000 µmol/kg | –
30 | CC[C@@H](C(N)=O)N1C[C@H](CCl)CC1=O | – | 25 µmol/kg | –
31 | CC(C)(C)[C@@H](C(N)=O)N1CCCC1=O | < 20% | – | –
32 | CC[C@@H](C(N)=O)N1C[C@H](CF)CC1=O | – | 370 µmol/kg | –
33 | CCC(C(N)=O)N1CC(C(C)C)CC1=O (centres undefined) | – | 360 µmol/kg | –
34 | CCOC(=O)[C@H](CC)N1CCCC1=O | < 20% | – | –
35 | CC[C@@H](C(=O)NN)N1CCCC1=O | – | 1000 µmol/kg | –
36 | CC[C@@H](C(N)=O)N1C(=O)CCC1C (some centres undefined) | – | 1000 µmol/kg | –
37 | CCC(C(N)=O)N1C[C@H](CO)CC1=O (some centres undefined) | < 20% | – | –
38 | CC[C@@H](C(N)=O)N1CC(N)CC1=O (some centres undefined) | < 20% | – | –
39 | CC[C@@H](C(=N)NO)N1CCCC1=O | < 20% | 1000 µmol/kg | –
40 | NCCCC(C(N)=O)N1CCCC1=O (centres undefined) | < 20% | – | –
41 | CCCC1(C)CC(=O)N([C@@H](CC)C(N)=O)C1 (some centres undefined) | – | 400 µmol/kg | –
42 | CC[C@@H](C(N)=O)N1CCC(C)C1=O (some centres undefined) | – | 1000 µmol/kg | –

Row | SMILES | inhibition [1] | ED50 (Mus musculus [2]) | further results
43 | CCC1CC(=O)N([C@@H](CC)C(N)=O)C1 (some centres undefined) | – | 87 µmol/kg | –
44 | CCCC1(CCC)CC(=O)N([C@@H](CC)C(N)=O)C1 | < 30% | 1000 µmol/kg | –
45 | CCC(C(N)=O)N1CC(O)CC1=O (centres undefined) | < 20% | 1000 µmol/kg | –
46 | CC[C@@H](C(N)=O)N1C[C@H](CI)CC1=O | – | 13 µmol/kg | half-life [9]: 2 h; bioavailability [10]: 100%; clearance [11]: 4.8 mL/min/kg; Tmax [12]: 0.8 h
47 | CC[C@@H](C(=O)NC)N1CCCC1=O | – | 1800 µmol/kg | –
48 | CC[C@@H](C(N)=O)N1C[C@H](CBr)CC1=O | – | 180 µmol/kg | –
49 | CC(C)(C(N)=O)N1CCCC1=O | < 20% | – | –
50 | CCC(C(N)=O)N1CC(C(F)(F)F)CC1=O (centres undefined) | < 20% | 1000 µmol/kg | –
51 | CC[C@@H](C(N)=O)N1C[C@H](C(=O)O)CC1=O | < 20% | 1000 µmol/kg | –
52 | CC[C@@H](C(N)=O)N1CC(CC(C)(C)C)CC1=O (some centres undefined) | – | 1000 µmol/kg | –
53 | CC[C@@H](C(N)=O)N1C[C@H](C(=O)OC)CC1=O | < 20% | 1000 µmol/kg | –
54 | CC[C@@H](C(N)=O)N1C[C@H](C(N)=O)CC1=O | < 20% | 1000 µmol/kg | –
55 | CCC(C(N)=O)N1CCC(Cc2ccccc2)C1=O (centres undefined) | < 20% | 320 µmol/kg | –
56 | CCC[C@H](C(N)=O)N1CCCC1=O | – | 1000 µmol/kg | –
57 | C[C@@H](C(N)=O)N1CCCC1=O | – | – | ED50 (Mus musculus [13]): 504 µmol/kg
58 | CCC(C(N)=O)N1C(=O)CCC1(C)C (single isomer, unassigned) | – | 1000 µmol/kg | –
59 | CCCCC1CC(=O)N(C(CC)C(N)=O)C1 (centres undefined) | – | 480 µmol/kg | –
60 | CC[C@@H](C(N)=O)N1C[C@H](C)CC1=O | – | 110 µmol/kg | –
61 | CC[C@@H](C(N)=O)N1CC(NC(=O)OC)CC1=O (some centres undefined) | – | 540 µmol/kg | –
62 | CCC(C(N)=O)N1CC(Cc2ccccc2)CC1=O (centres undefined) | – | 1000 µmol/kg | –
63 | CCC[C@H]1CC(=O)N([C@@H](CC)C(N)=O)C1 | – | 44 µmol/kg | –
